Activity calls are given as the source filed them.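 Rule for the calls, unless noted: active = viability at or below 10% of carrier control in both of two separate runs; inconclusive = viability at or below 10% in only one of the two runs; inactive = the rest.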
Tests used:
[1] = Her2 expression decrease, cell viability multiplex – SKBR3 breast tumor cells, AlphaScreen, ATP viability, primary screen (AID 461;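 active = Her2 level under about 52% in both replicate screens, with viability over 70% of control, limit read from the data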;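 for Her2 level: lower value means less Her2 protein in the cells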;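 for viability: percent of carrier control wells set as 100% viability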); details: SKBR3 Her2 protein level, 18-24 h, measured here: SKBR3 viability, ATP luminescence, at 10 µM
[2] = molecular target: Receptor tyrosine-protein kinase erbB-2 (Homo sapiens) (UniProt P04626); test: as above; details: 18-24 h, at 10 µM, stronger effect = lower value
Receptor tyrosine-protein kinase erbB-2 (Homo sapiens), sequence (P04626 whole entry, looked up): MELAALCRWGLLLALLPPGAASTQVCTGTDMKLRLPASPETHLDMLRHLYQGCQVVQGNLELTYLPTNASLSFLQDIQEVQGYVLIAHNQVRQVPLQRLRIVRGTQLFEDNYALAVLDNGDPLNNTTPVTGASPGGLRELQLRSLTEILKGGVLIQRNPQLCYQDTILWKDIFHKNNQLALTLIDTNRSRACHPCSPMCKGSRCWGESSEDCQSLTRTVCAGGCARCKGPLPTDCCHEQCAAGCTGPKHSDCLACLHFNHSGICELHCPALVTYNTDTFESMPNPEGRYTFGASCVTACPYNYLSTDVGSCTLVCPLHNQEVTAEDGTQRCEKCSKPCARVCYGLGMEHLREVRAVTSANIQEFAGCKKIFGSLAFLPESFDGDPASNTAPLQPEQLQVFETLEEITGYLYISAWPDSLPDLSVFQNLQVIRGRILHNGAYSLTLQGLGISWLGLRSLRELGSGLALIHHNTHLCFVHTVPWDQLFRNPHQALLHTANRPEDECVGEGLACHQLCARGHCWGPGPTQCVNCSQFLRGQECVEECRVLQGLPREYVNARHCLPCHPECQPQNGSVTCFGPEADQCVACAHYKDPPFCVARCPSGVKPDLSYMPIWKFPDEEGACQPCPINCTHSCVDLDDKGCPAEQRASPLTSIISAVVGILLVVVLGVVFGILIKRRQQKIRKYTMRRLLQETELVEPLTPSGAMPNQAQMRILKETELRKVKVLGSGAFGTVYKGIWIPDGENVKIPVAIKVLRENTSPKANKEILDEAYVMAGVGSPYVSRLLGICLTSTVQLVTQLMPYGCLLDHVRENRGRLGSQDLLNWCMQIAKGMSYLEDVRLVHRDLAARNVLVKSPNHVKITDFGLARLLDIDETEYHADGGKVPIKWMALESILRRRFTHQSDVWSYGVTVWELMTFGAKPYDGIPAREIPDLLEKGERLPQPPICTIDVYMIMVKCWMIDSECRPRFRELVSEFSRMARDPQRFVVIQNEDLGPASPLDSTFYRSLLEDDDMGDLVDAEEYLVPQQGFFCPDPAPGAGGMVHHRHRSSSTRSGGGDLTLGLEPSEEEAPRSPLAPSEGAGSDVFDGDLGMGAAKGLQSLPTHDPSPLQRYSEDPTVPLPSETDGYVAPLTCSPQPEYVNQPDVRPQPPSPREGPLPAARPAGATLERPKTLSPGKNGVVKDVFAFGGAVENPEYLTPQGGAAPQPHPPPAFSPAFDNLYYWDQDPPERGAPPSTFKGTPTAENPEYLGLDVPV

[3] = reduced viability of SK-BR-3 breast cancer cells – cell-based, 24 h, human, pilot screen (AID 572); details: SK-BR-3 viability, CellTiter-Glo luminescence, at 10 µM, stronger effect = lower value;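 note: compound exposure lasted between 18 and 24 h rather than exactly 24 h; 100% = carrier-treated control wells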
[4] = HUVEC growth inhibition – cell-based, human, primary screen (AID 575;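 active = viability at or below 30% in both replicate assays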;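 note: 100% = median of untreated cell wells with 0.1% DMSO on each plate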); details: HUVEC proliferation, CellTiter-Glo luminescence, 72 h; at 10 µM; stronger effect = lower value
In short: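 Test system: primary human umbilical vein endothelial cells. Quantity: 1250 cells/well. Compound: single 10 µM dose, 0.1% DMSO, from 5x medium stock. Timing: 72 h treatment at 37 °C. Detection: ATP-based CellTiter-Glo luminescent read. Benchmarks: vehicle and MePR control wells. Format: 384-well plates coated with collagen.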

[5] = H69AR cell proliferation blockers – human, duplicate replicates, primary screen (AID 580;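 active = viability at or under a set limit in both replicates, limit being median viability minus 3 SD, cut at about 48% in these data, passing the limit was not always enough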;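 note: 100% = mean luminescence of untreated wells and 0% = no signal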); details: H69AR lung tumor cells viability, ATP luminescence, 72 h; at 10 µM; stronger effect = lower value
[6] = MRP1 drug-resistance reversers in H69AR cells – cell-based, doxorubicin co-treatment, pilot screen (AID 601;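 active = viability loss from added drug above about 55%, and viability with drug at most 40%, in both replicates, limit read from the data, passing the limit was not always enough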); details: CellTiter-Glo, 72 h, at 10 µM; for differential viability (reversal): stronger effect = higher value
[7] = H69AR cells + 2 uM doxorubicin, measured here: viability with 2 uM doxorubicin, stronger effect = lower value
[8] = H69AR cells, compound alone cytotoxicity

Row | Structure (SMILES) | viability [1] [%] | Her2 level [2] | viability [3] | viability [4] | viability [5] | differential viability (reversal) ([6]; H69AR cells + 2 uM doxorubicin) | viability [6, 7] [%] | viability [6, 8] [%]
1 | Cc1cccc(Nc2ccccc2C(=O)O)c1C | 85 | 105% (inactive) | 85% (inactive) | 65.7% (inactive) | 99.4% (inactive) | -3.9% (inactive) | 103 | 99.4
2 | CC(=O)N[C@@H](CS)C(=O)O | 105 | 105% (inactive) | 105% (inactive) | 90.8% (inactive) | 101% (inactive) | 12.8% (inactive) | 88.6 | 101
3 | O=c1n(CCCN2CCN(c3cccc(Cl)c3)CC2)nc2ccccn12 | 81 | 93% (inactive) | 81% (inactive) | 99.2% (inactive) | 87.3% (inactive) | -7.03% (inactive) | 94.3 | 87.3
4 | CC(COc1ccccc1)NC(C)C(O)c1ccc(O)cc1 (centres undefined) | 97 | 105% (inactive) | 97% (inactive) | 88.5% (inactive) | 88.6% (inactive) | -17.2% (inactive) | 106 | 88.6
5 | CN(C)CCOc1ccccc1Cc1ccccc1 | 88.5 | 95.5% (inactive) | 88.5% (inactive) | 107% (inactive) | 100% (inactive) | 11% (inactive) | 89.5 | 100
6 | O=C(O)CCCCCCC1C(=O)NC(=O)N1CCC(O)C1CCCCC1 (centres undefined) | 108 | 108% (inactive) | 108% (inactive) | 79.8% (inactive) | 99.3% (inactive) | -4.75% (inactive) | 104 | 99.3
7 | CCN(CC)CCNC(=O)c1cc(S(C)(=O)=O)ccc1OC | 114 | 95% (inactive) | 114% (inactive) | 102% (inactive) | 111% (inactive) | 14.5% (inactive) | 96.1 | 111
8 | CCCCN(CCCC)CCCOC(=O)c1ccc(N)cc1 | 92 | 106% (inactive) | 92% (inactive) | 111% (inactive) | 90.7% (inactive) | -8.53% (inactive) | 99.2 | 90.7
9 | O=C(O)c1cc(=O)c2c(OCC(O)COc3cccc4oc(C(=O)O)cc(=O)c34)cccc2o1 | 102 | 102% (inactive) | 102% (inactive) | 121% (inactive) | 106% (inactive) | 14.7% (inactive) | 91.5 | 106
10 | O=C(CCCN1CC=C(n2c(=O)[nH]c3ccccc32)CC1)c1ccc(F)cc1 | 77 | 103% (inactive) | 77% (inactive) | 98.4% (inactive) | 86.2% (inactive) | 11.1% (inactive) | 75.1 | 86.2
11 | CN1Cc2c(N)cccc2C(c2ccccc2)C1 (centres undefined) | 81 | 102% (inactive) | 81% (inactive) | 106% (inactive) | 102% (inactive) | 5.5% (inactive) | 96.5 | 102
12 | Clc1ccc(Cn2c(CN3CCCC3)nc3ccccc32)cc1 | 92.5 | 112% (inactive) | 92.5% (inactive) | 85.5% (inactive) | 73.3% (inactive) | -12.6% (inactive) | 85.9 | 73.3
13 | COc1ccc(/C=C(/C#N)c2cccnc2)cc1OC | 92 | 97.5% (inactive) | 92% (inactive) | 96.9% (inactive) | 103% (inactive) | 6.09% (inactive) | 96.7 | 103
14 | CCn1cc(C(=O)O)c(=O)c2cnc(N3CCNCC3)nc21 | 108 | 102% (inactive) | 108% (inactive) | 96.5% (inactive) | 107% (inactive) | 16.4% (inactive) | 90.9 | 107
15 | C[C@]12CC[C@@H]3c4ccc(O)cc4CC[C@H]3[C@@H]1CC[C@@H]2OC(=O)CCC(=O)O | 118 | 111% (inactive) | 118% (inactive) | 99.3% (inactive) | 105% (inactive) | 0.94% (inactive) | 104 | 105
16 | CCS(=O)(=O)CCn1c([N+](=O)[O-])cnc1C | 89.5 | 122% (inactive) | 89.5% (inactive) | 105% (inactive) | 100% (inactive) | 9.26% (inactive) | 90.9 | 100
17 | CC1(C)S[C@@H]2[C@H](NC(=O)Cc3ccccc3)C(=O)N2[C@H]1C(=O)O | 94.5 | 94.5% (inactive) | 94.5% (inactive) | 95.4% (inactive) | 109% (inactive) | 13.5% (inactive) | 95.6 | 109
18 | CN(C)[C@@H]1C(=O)C(C(N)=O)=C(O)[C@@]2(O)C(=O)C3=C(O)c4c(O)ccc(Cl)c4[C@@H](O)[C@H]3C[C@@H]12 | 140 | 108% (inactive) | 140% (inactive) | 101% (inactive) | 84.2% (inactive) | 0.66% (inactive) | 83.6 | 84.2
19 | Cc1cc(C)nc(NS(=O)(=O)c2ccc(N)cc2)n1 | 104 | 110% (inactive) | 104% (inactive) | 83.1% (inactive) | 86.7% (inactive) | 7.25% (inactive) | 79.4 | 86.7
20 | C[C@]12CC[C@H]3[C@@H](CCC4=CC(=O)CC[C@@]43C)[C@@H]1CC[C@@H]2C(=O)CO | 106 | 90.5% (inactive) | 106% (inactive) | 56.6% (inactive) | 78.6% (inactive) | -16.3% (inactive) | 94.9 | 78.6
21 | COc1ccc(CN(CCN(C)C)c2ccccn2)cc1 | 91 | 104% (inactive) | 91% (inactive) | 97.4% (inactive) | 93.9% (inactive) | 19.5% (inactive) | 74.4 | 93.9
22 | Cn1cc(NC(=O)c2cc(NC(=O)c3cc(NC=O)cn3C)cn2C)cc1C(=O)NCCC(=N)N | 96 | 87.5% (inactive) | 96% (inactive) | 90.6% (inactive) | 83.1% (inactive) | -13.2% (inactive) | 96.3 | 83.1

Row | Structure (SMILES) | viability [1] [%] | Her2 level [2] | viability [3] | viability [4] | viability [5] | differential viability (reversal) ([6]; H69AR cells + 2 uM doxorubicin) | viability [6, 7] [%] | viability [6, 8] [%]
23 | NS(=O)(=O)c1cc2c(cc1Cl)NC(C(Cl)Cl)NS2(=O)=O (centres undefined) | 102 | 112% (inactive) | 102% (inactive) | 106% (inactive) | 93.9% (inactive) | -9.8% (inactive) | 104 | 93.9
24 | CC(C)[N+](C)(CCOC(=O)C1c2ccccc2Oc2ccccc21)C(C)C | 108 | 93% (inactive) | 108% (inactive) | 100% (inactive) | 88.1% (inactive) | 2.38% (inactive) | 85.7 | 88.1
25 | O=C(O)c1cccnc1Nc1cccc(C(F)(F)F)c1 | 100 | 98.5% (inactive) | 100% (inactive) | 86.4% (inactive) | 108% (inactive) | 13.5% (inactive) | 94.5 | 108
26 | CCCC(=O)Nc1ccc(OCC(O)CNC(C)C)c(C(C)=O)c1 (centres undefined) | 100 | 121% (inactive) | 100% (inactive) | 115% (inactive) | 101% (inactive) | -0.95% (inactive) | 102 | 101
27 | CCC1(c2ccccc2)C(=O)NCNC1=O | 96.5 | 102% (inactive) | 96.5% (inactive) | 116% (inactive) | 102% (inactive) | 16.5% (inactive) | 85.7 | 102
28 | S=C(N=Nc1ccccc1)NNc1ccccc1 | 118 | 90% (inactive) | 118% (inactive) | 80% (inactive) | 81.4% (inactive) | -6.66% (inactive) | 88 | 81.4
29 | C[C@@H]1C[C@H]2[C@@H]3CCC4=CC(=O)C=C[C@]4(C)[C@@]3(F)[C@@H](O)C[C@]2(C)[C@@]1(O)C(=O)COP(=O)(O)O | 99 | 125% (inactive) | 99% (inactive) | 102% (inactive) | 97.9% (inactive) | -24.3% (inactive) | 122 | 97.9
30 | CC1(C)O[C@@H]2C[C@H]3[C@@H]4CCC5=CC(=O)C=C[C@]5(C)[C@@]4(F)[C@@H](O)C[C@]3(C)[C@]2(C(=O)CO)O1 | 90.5 | 128% (inactive) | 90.5% (inactive) | 103% (inactive) | 92.8% (inactive) | -10.5% (inactive) | 103 | 92.8
31 | CC(C)CCNC(=O)[C@H](CC(C)C)NC(=O)[C@H]1O[C@@H]1C(=O)O | 104 | 112% (inactive) | 104% (inactive) | 95.9% (inactive) | 100% (inactive) | 5.67% (inactive) | 94.5 | 100
32 | C[C@]12CC[C@@H]3c4ccc(O[C@@H]5O[C@H](C(=O)O)[C@@H](O)[C@H](O)[C@H]5O)cc4CC[C@H]3[C@@H]1C[C@@H](O)[C@@H]2O | 102 | 92.5% (inactive) | 102% (inactive) | 89.5% (inactive) | 102% (inactive) | 17.1% (inactive) | 84.8 | 102
33 | CC1Cc2ccccc2N1NC(=O)c1ccc(Cl)c(S(N)(=O)=O)c1 (centres undefined) | 93.5 | 105% (inactive) | 93.5% (inactive) | 102% (inactive) | 91.4% (inactive) | 1.41% (inactive) | 90 | 91.4
34 | CCC(=O)O[C@]1(C(=O)CCl)[C@@H](C)C[C@H]2[C@@H]3CCC4=CC(=O)C=C[C@]4(C)[C@@]3(F)[C@@H](O)C[C@@]21C | 122 | 86.5% (inactive) | 122% (inactive) | 84.9% (inactive) | 87.3% (inactive) | -13.3% (inactive) | 101 | 87.3
35 | Nc1ccc(S(=O)(=O)Nc2ncccn2)cc1 | 96.5 | 100% (inactive) | 96.5% (inactive) | 91.4% (inactive) | 104% (inactive) | 5.02% (inactive) | 98.7 | 104
36 | CC(=O)O[C@]1(C(C)=O)CC[C@H]2[C@@H]3C=C(C)C4=CC(=O)CC[C@]4(C)[C@H]3CC[C@@]21C | 97 | 88% (inactive) | 97% (inactive) | 113% (inactive) | 87.6% (inactive) | 23.2% (inactive) | 64.3 | 87.6
37 | CN(C)CCOC(C)(c1ccccc1)c1ccccn1 (centres undefined) | 79.5 | 120% (inactive) | 79.5% (inactive) | 113% (inactive) | 93.5% (inactive) | -11.6% (inactive) | 105 | 93.5
38 | CC1CCc2cc(F)cc3c(=O)c(C(=O)O)cn1c23 (centres undefined) | 104 | 100% (inactive) | 104% (inactive) | 98.5% (inactive) | 104% (inactive) | 4.35% (inactive) | 99.2 | 104
39 | Cc1ccc(C)c(OCCCC(C)(C)C(=O)O)c1 | 130 | 104% (inactive) | 130% (inactive) | 100% (inactive) | 109% (inactive) | 17.2% (inactive) | 91.5 | 109
40 | N=c1c[n+](N2CCOCC2)[n-]o1 | 114 | 100% (inactive) | 114% (inactive) | 97.7% (inactive) | 96.5% (inactive) | -4.17% (inactive) | 101 | 96.5
41 | O=C(O)Cc1cc(I)c(Oc2ccc(O)c(I)c2)c(I)c1 | 89 | 106% (inactive) | 89% (inactive) | 76% (inactive) | 96.3% (inactive) | -4.12% (inactive) | 100 | 96.3
42 | CC(=O)[C@@]1(O)CC[C@H]2[C@@H]3CCC4=CC(=O)CC[C@]4(C)[C@H]3[C@@H](O)C[C@@]21C | 97 | 104% (inactive) | 97% (inactive) | 94.8% (inactive) | 99.5% (inactive) | 0.36% (inactive) | 99.2 | 99.5
43 | N[C@@H](Cc1cc(I)c(Oc2ccc(O)c(I)c2)c(I)c1)C(=O)O | 100 | 87% (inactive) | 100% (inactive) | 86.9% (inactive) | 97.6% (inactive) | 6.87% (inactive) | 90.8 | 97.6

Reference: PubChem BioAssay
